Data on 70 compounds can be found in ChEMBL document CHEMBL1250552, “Quantitative structure-activity relationship studies of threo-methylphenidate analogs” (Bioorg Med Chem, 2010).

Each structure is given as a SMILES string. pIC50: −log10 of the molar value.

A word on the pIC50: it is the negative decadic logarithm of the IC50, by convention in mol/L.

The target of one test is Sodium-dependent dopamine transporter (Rattus norvegicus, UniProt P23977). Nature of the test: Displacement of [3H]WIN 35428 from Sprague-Dawley rat striatal tissue after 2 hrs by liquid scintillation counting. The note with it: read-out: IC50. The test is classed as tissue-based, Striatum. The method, boiled down: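 Male Sprague–Dawley rats anesthetized with CO₂ gas. Crude synaptosomal P₂ fraction made from striatum and homogenized in 25 mM sodium phosphate, pH 7.7, at 0 °C. Rapid filtration through glass microfiber filters, then scintillation counting.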
Sodium-dependent dopamine transporter, sequence (P23977 whole entry): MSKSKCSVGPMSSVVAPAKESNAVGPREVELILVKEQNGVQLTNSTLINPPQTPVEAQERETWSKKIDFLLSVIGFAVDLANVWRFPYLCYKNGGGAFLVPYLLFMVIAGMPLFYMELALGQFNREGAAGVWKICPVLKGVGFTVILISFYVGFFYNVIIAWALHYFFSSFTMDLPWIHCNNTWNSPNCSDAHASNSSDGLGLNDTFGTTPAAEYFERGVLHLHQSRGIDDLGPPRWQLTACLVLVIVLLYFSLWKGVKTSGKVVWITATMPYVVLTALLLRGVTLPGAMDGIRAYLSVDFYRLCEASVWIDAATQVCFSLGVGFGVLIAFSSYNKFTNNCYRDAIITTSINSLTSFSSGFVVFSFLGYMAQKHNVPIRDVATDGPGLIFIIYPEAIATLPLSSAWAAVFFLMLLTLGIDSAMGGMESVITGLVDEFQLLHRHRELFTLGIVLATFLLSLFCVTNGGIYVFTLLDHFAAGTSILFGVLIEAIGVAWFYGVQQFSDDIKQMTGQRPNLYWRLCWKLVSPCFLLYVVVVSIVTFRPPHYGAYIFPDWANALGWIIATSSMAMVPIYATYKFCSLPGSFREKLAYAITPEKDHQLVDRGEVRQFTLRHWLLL
For orientation: In a radioligand displacement assay an active substance lowers the binding of a labelled ligand.
Consider `COC(=O)[C@H](c1cccc(O)c1)[C@H]1CCCCN1`, for which the pIC50 was 6.49.

As to `COC(=O)[C@H](c1ccc(Br)cc1)[C@H]1CCCCN1`, the pIC50 is 8.16.

On to `COC(=O)[C@H](c1ccc(OC)c(OC)c1)[C@H]1CCCCN1`, for which the pIC50 was 6.09.

Turning to `CCc1ccc([C@@H](C(=O)OC)[C@H]2CCCCN2)cc1` (racemic), the pIC50 was 6.13.

Take `CN(C)C(=O)[C@H](c1ccccc1)[C@H]1CCCCN1Cc1ccccc1` (racemic): the pIC50 was 5.76.

As for `COC[C@H](c1ccccc1)[C@H]1CCCCN1` (racemic), the pIC50 was 7.01.

For the compound `COC(=O)[C@H](c1ccccc1Cl)[C@H]1CCCCN1`, the pIC50 is 5.71.

With `COC(=O)[C@H](c1ccccc1)[C@H]1CCCCN1CCCc1ccccc1` (racemic), the pIC50 is 6.57.

For `COC(=O)[C@H](c1ccccc1)[C@H]1CCCCN1Cc1ccccn1` (racemic), the pIC50 is 6.43.

Turning to `COC(=O)[C@H](c1ccccc1)[C@H]1CCCCN1CCCCCCc1ccccc1` (racemic), the pIC50 is 6.18.

Consider `OC[C@H](c1cccc(F)c1)[C@H]1CCCCN1` (racemic), for which the pIC50 is 6.55.

For `COC(=O)[C@H](c1ccccc1)[C@H]1CCCCN1CCCCCc1ccccc1` (racemic), the pIC50 is 5.80.

Turning to `COC(=O)[C@H](c1ccccc1)[C@H]1CCCCN1CCCCc1ccccc1` (racemic), the pIC50 is 6.69.

Take `COC(=O)[C@H](c1cccc(Cl)c1)[C@H]1CCCCN1Cc1ccccc1` (racemic): the pIC50 was 7.39.

In the case of `NC(=O)[C@H](c1ccccc1)[C@H]1CCCCN1` (racemic), the pIC50 is 5.76.

Regarding `COC(=O)[C@H](c1ccc(C)cc1)[C@H]1CCCCN1`, the pIC50 is 7.48.

As to `CCN1CCCC[C@@H]1[C@H](CO)c1ccccc1` (racemic), the pIC50 is 5.63.

Turning to `COC(=O)[C@H](c1ccccc1)[C@H]1CCCCN1Cc1ccc(N=C=S)cc1` (racemic), the pIC50 is 6.37.

For the compound `COC(=O)[C@H](c1cccc(F)c1)[C@H]1CCCCN1`, the pIC50 was 7.39.

As for `COC(=O)[C@H](c1ccc(I)cc1)[C@H]1CCCCN1`, the pIC50 is 7.85.

As to `COC(=O)[C@H](c1cccc(Cl)c1)[C@H]1CCCCN1`, the pIC50 is 8.29.

Consider `COC(=O)[C@H](c1ccc(OCO)c(CO)c1)[C@H]1CCCCN1C`, for which the pIC50 is 6.21.

With `C=CCN1CCCC[C@@H]1[C@H](C(=O)OC)c1ccccc1` (racemic), the pIC50 was 6.22.

As to `OC[C@H](c1ccccc1)[C@H]1CCCCN1CCCCc1ccccc1` (racemic), the pIC50 is 6.21.

Turning to `COC[C@H](c1ccccc1)[C@H]1CCCCN1Cc1ccccc1`, the pIC50 was 7.75.

Consider `COC(=O)[C@H](c1ccc(C(F)(F)F)cc1)[C@H]1CCCCN1`, for which the pIC50 is 6.21.

As for `COC(=O)[C@H](c1ccc2ccccc2c1)[C@H]1CCCCN1`, the pIC50 is 7.96.

`COC[C@H](c1ccc(Cl)c(Cl)c1)[C@H]1CCCCN1Cc1ccccc1` (racemic): the pIC50 is 8.38.

As to `COC(=O)[C@H](c1ccccc1)[C@H]1CCCCN1Cc1cccnc1` (racemic), the pIC50 is 6.76.

In the case of `COC(=O)[C@H](c1ccccc1)[C@H]1CCCCN1CCc1ccccc1` (racemic), the pIC50 is 6.17.

Take `COC(=O)[C@H](c1ccc(Cl)c(Cl)c1)[C@H]1CCCCN1Cc1ccccc1` (racemic): the pIC50 was 7.12.

With `COC[C@H](c1ccc(Cl)c(Cl)c1)[C@H]1CCCCN1` (racemic), the pIC50 was 8.77.

In the case of `NC(=O)[C@H](c1ccc(Cl)c(Cl)c1)[C@H]1CCCCN1` (racemic), the pIC50 was 7.79.

Consider `COC(=O)[C@H](c1cccc(N)c1)[C@H]1CCCCN1`, for which the pIC50 is 6.58.

As for `COC(=O)[C@H](c1ccc(Cl)cc1)[C@H]1CCCCN1`, the pIC50 was 7.69.

For `OC[C@H](c1ccccc1)[C@H]1CCCCN1` (racemic), the pIC50 is 6.35.

For `COC(=O)[C@H](c1ccccc1)[C@H]1CCCCN1Cc1ccccc1Cl` (racemic), the pIC50 is 6.61.

Regarding `COC(=O)[C@H](c1cc(Cl)cc(Cl)c1)[C@H]1CCCCN1` (racemic), the pIC50 is 7.18.

Turning to `COC(=O)[C@H](c1ccccc1)[C@H]1CCCCN1Cc1cccc(Cl)c1` (racemic), the pIC50 was 6.97.

On to `OC[C@H](c1ccccc1)[C@H]1CCCCN1Cc1ccccc1`, for which the pIC50 is 7.63.

As to `NC(=O)[C@H](c1ccccc1)[C@H]1CCCCN1Cc1ccccc1` (racemic), the pIC50 was 6.42.

Regarding `COC(=O)[C@H](c1ccccc1)[C@H]1CCCCN1Cc1ccncc1` (racemic), the pIC50 was 6.89.

Take `OC[C@H](c1ccccc1)[C@H]1CCCCN1Cc1cccc(Cl)c1` (racemic): the pIC50 is 7.59.

Turning to `COC(=O)[C@H](c1cccc(Br)c1)[C@H]1CCCCN1`, the pIC50 was 8.38.

On to `OC[C@H](c1ccc(Cl)c(Cl)c1)[C@H]1CCCCN1Cc1ccccc1` (racemic), for which the pIC50 is 8.56.

For the compound `COC(=O)[C@H](c1ccccc1)[C@H]1CCCCN1Cc1ccoc1` (racemic), the pIC50 was 6.34.

Take `CC(=O)OC[C@H](c1ccccc1)[C@H]1CCCCN1` (racemic): the pIC50 is 6.16.

Take `COC(=O)[C@H](c1ccccc1)[C@H]1CCCCN1Cc1ccco1` (racemic): the pIC50 is 6.27.

Take `COC(=O)[C@H](c1ccccc1)[C@H]1CCCCN1Cc1cccs1` (racemic): the pIC50 was 6.65.

Regarding `COC(=O)[C@H](c1ccccc1)[C@H]1CCCCN1Cc1ccccc1`, the pIC50 was 7.28.

As for `COC(=O)[C@H](c1ccccc1)[C@H]1CCCCN1Cc1ccc(Cl)cc1` (racemic), the pIC50 is 7.51.

As for `OC[C@H](c1ccccc1)[C@H]1CCCCN1CCCc1ccccc1` (racemic), the pIC50 is 6.71.

As for `COC(=O)[C@H](c1ccccc1)[C@H]1CCCCN1Cc1ccc([N+](=O)[O-])cc1` (racemic), the pIC50 was 6.95.

As to `COC(=O)[C@H](c1ccccc1)[C@H]1CCCCN1Cc1ccc(Cl)s1` (racemic), the pIC50 was 6.41.

As to `COC(=O)[C@H](c1ccccc1)[C@H]1CCCCN1Cc1ccc(OC)cc1` (racemic), the pIC50 was 7.10.

On to `C#CCN1CCCC[C@@H]1[C@H](C(=O)OC)c1ccccc1` (racemic), for which the pIC50 was 6.09.

For `COC(=O)[C@H](c1ccc(N)cc1)[C@H]1CCCCN1`, the pIC50 is 7.46.

As for `COC(=O)[C@H](c1cc(C)cc(C)c1)[C@H]1CCCCN1` (racemic), the pIC50 is 5.33.

Consider `COC(=O)[C@H](c1ccccc1F)[C@H]1CCCCN1`, for which the pIC50 was 5.85.

For the compound `COC(=O)[C@H](c1ccc(F)cc1)[C@H]1CCCCN1`, the pIC50 was 7.46.

In the case of `COC(=O)[C@H](c1ccc([N+](=O)[O-])cc1)[C@H]1CCCCN1`, the pIC50 was 6.31.

In the case of `OC[C@H](c1ccc(Cl)c(Cl)c1)[C@H]1CCCCN1` (racemic), the pIC50 was 8.38.

Take `COC(=O)[C@H](c1ccccc1)[C@H]1CCCCN1Cc1ccsc1` (racemic): the pIC50 is 6.84.

With `OC[C@H](c1ccccc1)[C@H]1CCCCN1CCc1ccccc1` (racemic), the pIC50 was 5.84.

As to `COC(=O)[C@H](c1ccc(Cl)c(Cl)c1)[C@H]1CCCCN1`, the pIC50 was 8.28.

On to `COC(=O)[C@H](c1ccccc1Br)[C@@]1(C)CCCCN1`, for which the pIC50 was 5.73.

As to `COC(=O)[C@H](c1cccc(Cl)c1)[C@@]1(C)CCCCN1C`, the negative-log IC50 (pIC50) was 6.80.

For the compound `O=C(OCc1ccccc1)[C@H](c1ccccc1)[C@H]1CCCCN1` (racemic), the pIC50 was 5.99.

The test is the same for the next values; noted with them: read-out: pIC50 (converted).
Regarding `COC(=O)[C@H](c1ccc(C)cc1)[C@H]1CCCCN1C`, the IC50 is 141 nM.

Turning to `COC(=O)[C@H](c1ccc(O)cc1)[C@H]1CCCCN1C`, the IC50 is 1200 nM.

Turning to `OC[C@H](c1ccc(Cl)c(Cl)c1)[C@H]1CCCCN1Cc1ccccc1` (racemic), the IC50 is 2.69 nM.
